Results published in ChEMBL document CHEMBL2311278, “Novel fluorescent cephalosporins: synthesis, antimicrobial activity and photodynamic inactivation of antibiotic resistant bacteria” (2013).
Calls of active or inactive are those of the source. The calls are words filed in the database; no cut-off is given here.

Tests used:
[1] = tested on: Staphylococcus aureus; test: Binding affinity to methicillin-resistant Staphylococcus aureus MRSA1 assessed per 10^8 cells/ml at 5 uM after overnight incubation by fluorescence analysis; assay type: functional, organism-based
Outline: (§1)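 Incubated with compound, then pelleted, dissolved in 2% SDS, held at 4 °C overnight and sonicated 30 min. Fluorescence intensity compared with that of free compound (50 µM, or 5 µM for the more fluorescent analogue); expressed per 10⁸ cells/mL.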

[2] = tested on: Staphylococcus aureus ATCC 25923; test: Binding affinity to Staphylococcus aureus ATCC 25923 assessed per 10^8 cells/ml at 5 uM after overnight incubation by fluorescence analysis
[3] = tested on: Staphylococcus aureus; test: Binding affinity to methicillin-resistant Staphylococcus aureus MRSA2 assessed per 10^8 cells/ml at 5 uM after overnight incubation by fluorescence analysis; assay type: functional, organism-based; outline: as §1
[4] = tested on: Klebsiella pneumoniae; test: Photodynamic inactivation of Klebsiella pneumoniae ATCC 700603 assessed as lethality at 6 uM after overnight incubation by traditional surface plating method in presence of 126 J/cm 2 white light irradiation; assay type: functional
Outline: (§2)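 Mixed 1:1 with compound and kept in the dark at 37 °C for 30 min with shaking, then exposed to filtered xenon white light (400–800 nm, 350 mW/cm²). Cells diluted in PBS, ~10⁴ CFU/mL plated on LB agar and grown overnight at 37 °C. Treated-and-irradiated CFU divided by untreated, unirradiated CFU; triplicate. Dark controls had no irradiation.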

[5] = tested on: metallo-beta-lactamase CcrA (Bacteroides fragilis); test: Activity at Bacteroides fragilis metallo-beta-lactamase CcrA expressed in Escherichia coli BL21 (DE3) by Michaelis-Menten equation analysis
[6] = tested on: Klebsiella pneumoniae; test: Antibacterial activity against Klebsiella pneumoniae ATCC 700603 after 24 hrs; assay type: functional; conditions: ATCC 700603, 24 h
Outline: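 Broth microdilution in Mueller-Hinton medium. A single LB-plate colony was grown in Mueller-Hinton broth at 35 °C for 2–6 h to 10⁸ CFU/mL by turbidimetry. Compounds were dissolved in ddH₂O and serially diluted in Mueller-Hinton medium from 256 downward. About 10⁶ CFU/mL bacteria were added, and plates were incubated at 37 °C for 24 h.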

[7] = tested on: Staphylococcus aureus; test: Antibacterial activity against methicillin-resistant Staphylococcus aureus MRSA1 after 24 hrs; assay type: functional; conditions: MRSA1, 24 h
Outline: (§3)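 Broth microdilution in Mueller–Hinton medium. Inocula grown from single colonies at 35 °C to 10⁸ CFU/mL by turbidimetry, then added at ~10⁶ CFU/mL to serial dilutions of compound starting at 256 µg/mL (stocks in ddH2O). Incubated 37 °C for 24 h.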

[8] = tested on: Staphylococcus aureus; test: Binding affinity to methicillin-resistant Staphylococcus aureus MRSA1 assessed per 10^8 cells/ml at 50 uM after overnight incubation by fluorescence analysis; assay type: functional, organism-based; outline: as §1
[9] = tested on: Staphylococcus aureus ATCC 25923; test: Binding affinity to Staphylococcus aureus ATCC 25923 assessed per 10^8 cells/ml at 50 uM after overnight incubation by fluorescence analysis
[10] = tested on: metallo-beta-lactamase L1 (Stenotrophomonas maltophilia); test: Activity at Stenotrophomonas maltophilia metallo-beta-lactamase L1 expressed in Escherichia coli BL21 (DE3) by Michaelis-Menten equation analysis
[11] = tested on: Staphylococcus aureus; test: Binding affinity to methicillin-resistant Staphylococcus aureus MRSA2 assessed per 10^8 cells/ml at 50 uM after overnight incubation by fluorescence analysis; assay type: functional, organism-based; outline: as §1
[12] = tested on: Staphylococcus aureus; test: Antibacterial activity against methicillin-resistant Staphylococcus aureus MRSA2 after 24 hrs; assay type: functional; conditions: MRSA2, 24 h; outline: as §3
[13] = tested on: Staphylococcus aureus; test: Binding affinity to methicillin-resistant Staphylococcus aureus MRSA1 at 50 uM after overnight incubation by confocal image analysis; assay type: functional, organism-based
Outline: (§4)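 Incubated with 50 µM compound in the dark with shaking, washed twice in PBS and imaged by confocal fluorescence and differential interference contrast microscopy.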

[14] = tested on: Klebsiella pneumoniae; test: Photodynamic inactivation of Klebsiella pneumoniae ATCC 700603 assessed as lethality at 10 uM after overnight incubation by traditional surface plating method in presence of 350 mW/cm2 white light irradiation; assay type: functional; outline: as §2
[15] = tested on: Staphylococcus aureus; test: Binding affinity to methicillin-resistant Staphylococcus aureus MRSA2 at 50 uM after overnight incubation by confocal image analysis; assay type: functional, organism-based; outline: as §4
[16] = tested on: Klebsiella pneumoniae; test: Photodynamic inactivation of Klebsiella pneumoniae ATCC 700603 assessed as lethality at 6 uM after overnight incubation by traditional surface plating method in presence of 189 J/cm 2 white light irradiation; assay type: functional; outline: as §2
[17] = tested on: Klebsiella pneumoniae; test: Antibacterial activity against Klebsiella pneumoniae ATCC 700603 assessed as lethality at 10 uM after overnight incubation by traditional surface plating method; assay type: functional; outline: as §2
[18] = Binding affinity to Klebsiella pneumoniae ATCC 700603 at 50 uM after overnight incubation by confocal image analysis

| Structure (SMILES) | Activity [4] | Km [5] [µM] | Vmax [5] [µM/s] | kcat [5] [s⁻¹] | MIC [6] [µg/mL] | MIC [7] [µg/mL] | Activity [8] [µM] | Activity [9] [µM] | Km [10] [µM] | Vmax [10] [µM/s] | kcat [10] [s⁻¹] | Activity [11] [µM] | MIC [12] [µg/mL] | also measured |
| --- | --- | --- | --- | --- | --- | --- | --- | --- | --- | --- | --- | --- | --- | --- |
| O=C(O)c1cc2c(ccc3ccccc32)oc1=O | inactive |  |  |  |  |  |  |  |  |  |  |  |  | Activity [1]: 0.03 µM; Activity [2]: 0.044 µM; Activity [3]: 0.033 µM |
| O=C(Cc1cccs1)N[C@@H]1C(=O)N2C(C(=O)O)=C(CSc3ccc(NC(=O)c4cc5c(ccc6ccccc65)oc4=O)cc3)CS[C@H]12 | inactive | 24.4 | 0.604 | 121 | > 128 | > 128 | 3.14 | 6.59 | 20.2 | 0.59 | 29.5 | 2.95 | > 128 |  |
| O=C(Cc1cccs1)N[C@@H]1C(=O)N2C(C(=O)O)=C(CSc3ccc(NC(=O)c4cc5ccccc5oc4=O)cc3)CS[C@H]12 | 84% | 38.3 | 1.05 | 209 | > 128 | > 128 | 2.15 | 2.13 | 6.02 | 0.471 | 23.5 | 1.82 | > 128 | Activity [13]: Active; Activity [14]: >65%; Activity [15]: Active; Activity [16]: >95%; Activity [17]: <5%; Activity [18]: Active |
| O=C(O)c1cc2ccccc2oc1=O |  |  |  |  |  |  | 0.71 | 0.68 |  |  |  | 0.81 |  |  |
